ChEMBL document CHEMBL1137787 (J Med Chem, 2009)
Calls of active or inactive are those of the source. The calls are words filed in the database; no cut-off is given here.

Columns and labels:
[1] = target: T1, Metabotropic glutamate receptor 5 (Rattus norvegicus, UniProt P31424); assay: Antagonist activity at rat mGlu5 receptor expressed in HEK293 cells assessed as inhibition of glutamate-induced response; format: functional, cell-based
[2] = target: Metabotropic glutamate receptor 5 (Rattus norvegicus) (UniProt P31424); assay: (§1) Positive allosteric modulator activity at rat mGlu5 receptor expressed in HEK293 cells assessed as potentiation of glutamate-induced response relative to glutamate; format: cell-based
Sequence of Metabotropic glutamate receptor 5 (Rattus norvegicus) (P31424 21-1203 limits assumed): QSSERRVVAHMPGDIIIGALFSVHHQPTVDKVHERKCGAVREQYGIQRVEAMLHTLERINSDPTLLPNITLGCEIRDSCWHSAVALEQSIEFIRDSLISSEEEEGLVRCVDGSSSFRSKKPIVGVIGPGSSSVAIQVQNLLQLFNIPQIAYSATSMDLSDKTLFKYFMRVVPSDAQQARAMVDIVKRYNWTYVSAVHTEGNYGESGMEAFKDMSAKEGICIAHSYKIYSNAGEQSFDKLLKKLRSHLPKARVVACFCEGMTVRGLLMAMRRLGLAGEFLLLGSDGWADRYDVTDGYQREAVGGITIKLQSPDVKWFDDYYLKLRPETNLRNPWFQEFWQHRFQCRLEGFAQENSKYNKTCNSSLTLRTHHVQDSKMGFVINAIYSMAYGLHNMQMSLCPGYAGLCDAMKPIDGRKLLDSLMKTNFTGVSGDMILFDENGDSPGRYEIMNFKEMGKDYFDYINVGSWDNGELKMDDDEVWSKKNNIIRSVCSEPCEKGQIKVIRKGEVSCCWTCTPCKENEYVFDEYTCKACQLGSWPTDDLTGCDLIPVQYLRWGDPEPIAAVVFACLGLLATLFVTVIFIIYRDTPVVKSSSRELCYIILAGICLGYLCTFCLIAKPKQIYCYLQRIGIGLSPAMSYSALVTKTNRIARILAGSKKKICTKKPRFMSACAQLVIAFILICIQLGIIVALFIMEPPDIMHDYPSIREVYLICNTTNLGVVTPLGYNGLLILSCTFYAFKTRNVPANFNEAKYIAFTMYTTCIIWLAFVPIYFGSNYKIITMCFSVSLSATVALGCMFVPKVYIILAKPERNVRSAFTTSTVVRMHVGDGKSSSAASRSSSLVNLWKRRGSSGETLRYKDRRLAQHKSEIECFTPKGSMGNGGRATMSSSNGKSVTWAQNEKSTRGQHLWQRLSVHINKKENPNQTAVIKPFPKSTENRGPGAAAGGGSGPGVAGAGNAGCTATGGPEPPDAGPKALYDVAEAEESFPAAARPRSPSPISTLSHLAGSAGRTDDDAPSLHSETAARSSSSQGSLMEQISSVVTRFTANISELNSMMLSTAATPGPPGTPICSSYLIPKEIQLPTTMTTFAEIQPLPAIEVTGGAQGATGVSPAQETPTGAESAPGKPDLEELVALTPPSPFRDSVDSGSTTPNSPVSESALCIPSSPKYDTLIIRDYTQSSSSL

[3] = target: T1, Metabotropic glutamate receptor 5; assay: as §1; format: cell-based
[4] = target: Metabotropic glutamate receptor 5 (Rattus norvegicus) (UniProt P31424); assay: Antagonist activity at rat mGlu5 receptor expressed in HEK293 cells assessed as inhibition of glutamate-induced response at 10 uM; format: functional, cell-based; design: scale not given: the % may be the effect or the level left
[5] = target: Metabotropic glutamate receptor 5 (Rattus norvegicus) (UniProt P31424); assay: Positive allosteric modulator activity at rat mGlu5 receptor expressed in HEK293 cells assessed as fold shift in glutamate induced response at 10 uM; format: cell-based
[6] = target: Metabotropic glutamate receptor 3 (Homo sapiens, UniProt Q14832); assay: Antagonist activity at mGlu3 receptor; format: functional
Rattus norvegicus [7] = assay: Anxiolytic activity against Sprague-Dawley rat Geller-Seifter conflict model assessed as increase punished response rate at 30 mg/kg, ip; format: functional; settings: route intraperitoneal
Summary of the method: (§2)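 Modified Geller-Seifter conflict schedule with punished and unpunished components. Animals were tested on 1, 3, 10 and 30 mg/kg and on vehicle. Read-out was the number of responses in each component, as mean ± SEM for eighteen animals. Analysis used ANOVA with Newman-Keuls post hoc comparison to vehicle.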

[8] = target: Metabotropic glutamate receptor 1 (Homo sapiens, UniProt Q13255); assay: Antagonist activity at mGlu1 receptor; format: functional
Rattus norvegicus [9] = assay: Anxiolytic activity against ip dosed Sprague-Dawley rat Geller-Seifter conflict model assessed as increase in punished response; format: functional, organism-based; summary of the method: as §2
[10] = target: Metabotropic glutamate receptor 4 (Homo sapiens, UniProt Q14833); assay: Antagonist activity at mGlu4 receptor; format: functional
[11] = target: Metabotropic glutamate receptor 8 (Homo sapiens, UniProt O00222); assay: Antagonist activity at mGlu8 receptor; format: functional
Sequence of Metabotropic glutamate receptor 8 (O00222 whole entry): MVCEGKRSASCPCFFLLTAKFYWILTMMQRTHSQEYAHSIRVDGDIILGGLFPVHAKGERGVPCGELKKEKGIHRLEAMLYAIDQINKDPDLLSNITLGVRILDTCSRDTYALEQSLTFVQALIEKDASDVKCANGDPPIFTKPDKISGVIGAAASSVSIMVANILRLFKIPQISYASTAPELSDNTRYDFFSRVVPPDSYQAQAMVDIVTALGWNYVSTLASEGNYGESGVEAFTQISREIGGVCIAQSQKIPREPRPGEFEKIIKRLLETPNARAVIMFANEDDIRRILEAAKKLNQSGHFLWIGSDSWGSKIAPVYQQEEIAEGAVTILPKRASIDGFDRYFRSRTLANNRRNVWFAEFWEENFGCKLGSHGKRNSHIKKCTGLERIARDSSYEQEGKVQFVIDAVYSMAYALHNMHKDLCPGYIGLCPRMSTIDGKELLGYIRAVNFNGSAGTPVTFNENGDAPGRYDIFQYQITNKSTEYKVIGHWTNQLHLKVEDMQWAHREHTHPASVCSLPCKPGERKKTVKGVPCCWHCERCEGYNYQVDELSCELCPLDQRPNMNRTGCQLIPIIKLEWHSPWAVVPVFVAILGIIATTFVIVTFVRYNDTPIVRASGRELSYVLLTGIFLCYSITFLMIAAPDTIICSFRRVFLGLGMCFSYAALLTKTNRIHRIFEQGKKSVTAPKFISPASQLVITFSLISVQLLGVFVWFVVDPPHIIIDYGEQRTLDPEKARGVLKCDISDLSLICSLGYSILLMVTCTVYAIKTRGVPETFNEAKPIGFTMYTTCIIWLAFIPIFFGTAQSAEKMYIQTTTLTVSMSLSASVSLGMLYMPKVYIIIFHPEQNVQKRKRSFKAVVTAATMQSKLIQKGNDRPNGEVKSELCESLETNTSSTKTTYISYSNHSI

[12] = target: Metabotropic glutamate receptor 2 (Homo sapiens, UniProt Q14416); assay: Antagonist activity at mGlu2 receptor; format: functional
Sequence of Metabotropic glutamate receptor 2 (Q14416 whole entry): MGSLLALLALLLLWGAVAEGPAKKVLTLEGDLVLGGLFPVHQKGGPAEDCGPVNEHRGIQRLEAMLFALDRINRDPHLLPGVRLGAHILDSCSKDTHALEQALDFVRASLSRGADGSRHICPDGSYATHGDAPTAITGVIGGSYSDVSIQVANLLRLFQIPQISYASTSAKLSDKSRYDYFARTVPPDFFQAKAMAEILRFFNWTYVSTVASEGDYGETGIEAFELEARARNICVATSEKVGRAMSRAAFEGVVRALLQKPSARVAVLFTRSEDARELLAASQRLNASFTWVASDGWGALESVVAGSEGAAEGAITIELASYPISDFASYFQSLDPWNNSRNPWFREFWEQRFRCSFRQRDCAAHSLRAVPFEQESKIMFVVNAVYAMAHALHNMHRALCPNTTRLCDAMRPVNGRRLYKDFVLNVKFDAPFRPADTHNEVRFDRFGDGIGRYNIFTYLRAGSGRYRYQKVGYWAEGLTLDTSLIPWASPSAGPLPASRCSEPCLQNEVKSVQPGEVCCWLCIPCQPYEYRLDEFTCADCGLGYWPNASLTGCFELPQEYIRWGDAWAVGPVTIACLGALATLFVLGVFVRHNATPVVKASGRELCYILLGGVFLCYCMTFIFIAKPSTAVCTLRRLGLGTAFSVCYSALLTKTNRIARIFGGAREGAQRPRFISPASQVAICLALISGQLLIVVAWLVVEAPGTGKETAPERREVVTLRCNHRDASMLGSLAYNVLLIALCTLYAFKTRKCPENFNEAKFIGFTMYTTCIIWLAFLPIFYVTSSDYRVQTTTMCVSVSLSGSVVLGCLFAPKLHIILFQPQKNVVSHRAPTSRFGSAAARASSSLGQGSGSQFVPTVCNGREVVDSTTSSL

[13] = target: Metabotropic glutamate receptor 7 (Homo sapiens, UniProt Q14831); assay: Antagonist activity at mGlu7 receptor; format: functional
Sequence of Metabotropic glutamate receptor 7 (Q14831 whole entry): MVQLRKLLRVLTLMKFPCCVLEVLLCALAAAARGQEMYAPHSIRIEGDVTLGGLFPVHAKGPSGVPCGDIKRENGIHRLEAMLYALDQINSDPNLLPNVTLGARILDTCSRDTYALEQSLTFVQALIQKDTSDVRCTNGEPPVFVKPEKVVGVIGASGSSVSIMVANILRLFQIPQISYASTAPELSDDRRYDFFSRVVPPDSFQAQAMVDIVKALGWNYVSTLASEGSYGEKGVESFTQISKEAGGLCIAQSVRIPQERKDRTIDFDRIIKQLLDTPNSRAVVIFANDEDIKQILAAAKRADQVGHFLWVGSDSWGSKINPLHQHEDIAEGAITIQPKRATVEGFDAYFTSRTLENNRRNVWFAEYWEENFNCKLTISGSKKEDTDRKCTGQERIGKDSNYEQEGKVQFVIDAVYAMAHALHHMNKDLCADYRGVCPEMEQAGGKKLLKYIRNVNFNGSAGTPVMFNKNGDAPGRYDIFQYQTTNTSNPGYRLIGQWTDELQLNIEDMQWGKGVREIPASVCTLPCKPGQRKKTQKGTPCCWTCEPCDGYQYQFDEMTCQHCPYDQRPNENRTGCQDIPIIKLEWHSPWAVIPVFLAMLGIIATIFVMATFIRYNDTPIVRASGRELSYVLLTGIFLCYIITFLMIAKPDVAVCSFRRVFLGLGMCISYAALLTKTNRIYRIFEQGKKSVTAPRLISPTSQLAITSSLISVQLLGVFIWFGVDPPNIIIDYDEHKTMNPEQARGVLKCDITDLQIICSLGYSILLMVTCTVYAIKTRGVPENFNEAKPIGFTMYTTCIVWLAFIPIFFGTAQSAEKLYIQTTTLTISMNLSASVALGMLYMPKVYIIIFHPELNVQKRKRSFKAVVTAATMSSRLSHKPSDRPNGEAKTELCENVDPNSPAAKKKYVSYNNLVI

Rattus norvegicus [14] = assay: Antipsychotic activity in Sprague-Dawley rat assessed as reversal of amphetamine-induced hyperlocomotion administered ip 30 mins before amphetamine-challenge; format: functional, organism-based
Summary of the method: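 Rats were given the test compound i.p. at 3, 10 or 30 mg/kg in 10% Tween 80 vehicle. Thirty minutes later they received amphetamine, 1 mg/kg s.c. Locomotor activity was then measured. Test compound or vehicle alone was also assessed without amphetamine.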

T1 sequence (P31424 whole entry): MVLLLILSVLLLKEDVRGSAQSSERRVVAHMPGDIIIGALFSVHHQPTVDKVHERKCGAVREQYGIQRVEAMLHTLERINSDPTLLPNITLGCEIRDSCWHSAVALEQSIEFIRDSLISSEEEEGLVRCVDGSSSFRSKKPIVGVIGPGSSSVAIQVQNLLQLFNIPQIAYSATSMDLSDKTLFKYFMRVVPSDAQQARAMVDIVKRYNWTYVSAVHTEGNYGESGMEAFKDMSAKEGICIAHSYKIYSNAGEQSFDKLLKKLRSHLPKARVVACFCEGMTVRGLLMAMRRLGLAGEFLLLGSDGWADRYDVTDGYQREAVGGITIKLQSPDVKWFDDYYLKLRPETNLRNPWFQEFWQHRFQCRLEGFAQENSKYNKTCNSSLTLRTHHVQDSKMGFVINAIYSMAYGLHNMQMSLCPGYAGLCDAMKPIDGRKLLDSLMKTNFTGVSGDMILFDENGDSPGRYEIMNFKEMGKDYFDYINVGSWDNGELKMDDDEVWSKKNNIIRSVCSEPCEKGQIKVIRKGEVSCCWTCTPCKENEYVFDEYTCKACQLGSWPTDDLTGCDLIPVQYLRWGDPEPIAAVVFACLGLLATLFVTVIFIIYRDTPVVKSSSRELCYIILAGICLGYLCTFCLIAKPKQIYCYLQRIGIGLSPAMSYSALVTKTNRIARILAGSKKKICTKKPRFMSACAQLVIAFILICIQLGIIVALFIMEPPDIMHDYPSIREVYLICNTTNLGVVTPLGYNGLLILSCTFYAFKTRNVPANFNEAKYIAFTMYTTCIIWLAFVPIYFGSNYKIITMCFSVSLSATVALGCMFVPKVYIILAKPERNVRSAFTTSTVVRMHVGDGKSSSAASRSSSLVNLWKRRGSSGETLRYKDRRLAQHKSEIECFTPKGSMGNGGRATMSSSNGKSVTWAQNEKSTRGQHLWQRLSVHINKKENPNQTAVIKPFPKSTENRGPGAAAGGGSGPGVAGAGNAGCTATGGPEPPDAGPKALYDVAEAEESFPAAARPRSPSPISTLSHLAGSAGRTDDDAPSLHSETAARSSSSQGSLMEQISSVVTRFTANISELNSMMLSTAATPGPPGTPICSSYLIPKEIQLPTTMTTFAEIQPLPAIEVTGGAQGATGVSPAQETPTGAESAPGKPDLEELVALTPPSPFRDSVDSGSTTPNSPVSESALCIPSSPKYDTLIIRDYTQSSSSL

Cc1cccc(C#Cc2cncnc2)c1
IC50 ([1]; read-out: IC50): 7.5 nM

C(#Cc1cncnc1)c1ccccc1
IC50 ([1]; read-out: IC50): 486 nM | Activity [2]: 29%

CSc1ncc(C#Cc2cccc(C)c2)cn1
EC50 ([3]; hek293): Not Active

CCOc1ncc(C#Cc2cccc(C)c2)cn1
Activity [4]: 100% | IC50 ([1]; read-out: IC50): 21.1 nM

CC(C)(C)c1ncc(C#Cc2ccccc2)cn1
fold change (FC) [5]: 6 | EC50 ([3]; read-out: EC50): 247 nM

Cc1cccc(C#Cc2cnc(C)nc2)c1
EC50 ([3]; hek293): Not Active

CNc1ncc(C#Cc2cccc(C)c2)cn1
fold change (FC) [5]: 5.9 | EC50 ([3]; read-out: EC50): 21.1 nM

Cc1ccc(C#Cc2cnc(C(C)(C)C)nc2)cc1
EC50 ([3]; hek293): Not Active

COc1ncc(C#Cc2cccc(C)c2)cn1
EC50 ([3]; hek293): Not Active

CNc1ncc(C#Cc2ccc(C)cc2)cn1
fold change (FC) [5]: 5.7 | EC50 ([3]; read-out: EC50): 704 nM

CCNc1ncc(C#Cc2cccc(C)c2)cn1
EC50 ([3]; hek293): Not Active

Cc1cccc(C#Cc2ncccn2)c1
IC50 [6]: > 10000 nM | Activity (Rattus norvegicus [7]): 300% | Activity [4]: 100% | IC50 ([1]; read-out: IC50): 10.8 nM | IC50 [8]: > 10000 nM | Activity (Rattus norvegicus [9]): Dose-dependent effect | IC50 [10]: > 10000 nM | IC50 [11]: > 10000 nM | IC50 [12]: > 10000 nM | IC50 [13]: > 10000 nM

Cc1ccc(C#Cc2cncnc2)cc1
fold change (FC) [5]: 4.2

COc1ncc(C#Cc2ccccc2)cn1
EC50 ([3]; hek293): Not Active

Cc1ccc(C#Cc2cnc(C)nc2)cc1
EC50 ([3]; hek293): Not Active

CSc1ncc(C#Cc2ccccc2)cn1
fold change (FC) [5]: 11 | EC50 ([3]; read-out: EC50): 120 nM

CNc1ncc(C#Cc2ccccc2)cn1
IC50 [6]: > 10000 nM | IC50 [8]: > 10000 nM | fold change (FC) [5]: 15 | Activity (Rattus norvegicus [14]): Dose-dependent effect | IC50 [11]: > 10000 nM | IC50 [12]: > 10000 nM | EC50 ([3]; read-out: EC50): 14.3 nM | IC50 [13]: > 10000 nM

COc1ncc(C#Cc2ccc(C)cc2)cn1
EC50 ([3]; hek293): Not Active

Cc1cccc(C#Cc2cnc(C(C)(C)C)nc2)c1
EC50 ([3]; hek293): Not Active

CCOc1ncc(C#Cc2ccccc2)cn1
IC50 ([1]; hek293): Not Active

CCNc1ncc(C#Cc2ccc(C)cc2)cn1
EC50 ([3]; hek293): Not Active

CCc1ncc(C#Cc2ccccc2)cn1
EC50 ([3]; hek293): Not Active

CCc1ncc(C#Cc2cccc(C)c2)cn1
EC50 ([3]; hek293): Not Active

CCc1ncc(C#Cc2ccc(C)cc2)cn1
EC50 ([3]; hek293): Not Active

Cc1ncc(C#Cc2ccccc2)cn1
EC50 ([3]; hek293): Not Active

CCNc1ncc(C#Cc2ccccc2)cn1
EC50 ([3]; hek293): Not Active

C(#Cc1ncccn1)c1ccccc1
Activity [4]: 100% | IC50 ([1]; read-out: IC50): 195 nM

CSc1ncc(C#Cc2ccc(C)cc2)cn1
EC50 ([3]; hek293): Not Active

Cc1ccc(C#Cc2ncccn2)cc1
IC50 ([1]; read-out: IC50): > 10000 nM | Activity [2]: inactive

CCOc1ncc(C#Cc2ccc(C)cc2)cn1
IC50 ([1]; hek293): Not Active
